Like-named read-outs stand apart in the source and are kept apart here.
Assays:
MDA.MB.231 cell line = experiment: MTT cytotoxicity / cell viability assay; type: cell-based
MDA.MB.231 cells = experiment: Colony formation assay; type: cell-based; details: varying concentrations
[1] = tested on: AKT phosphorylation in BT-20 cells; experiment: Western blot of AKT phosphorylation; type: cell-based; details: vs control, preliminary western blot (Figure S3)
BRK = BRK (Homo sapiens, UniProt Q13882); experiment: BRK biochemical inhibitory assay; details: for inhibition at 2 µM: read-out: % BRK Inhibition
Outline: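 Human BRK kinase pre-incubated with test compound for 10 min, then substrate and ATP mix added. Kinase reaction run 1 h. ADP-Glo reagent added for 40 min, then kinase detection reagent for 45 min. Luminescence read. Single-point screens run at 2 μM and at 0.2 μM test compound, given as % BRK inhibition.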

HCC1806 cells = experiment: Colony formation assay; type: cell-based; details: single concentration of 10 μM
BT-20 cells = experiment: Colony formation assay; type: cell-based; details: varying concentrations

Chain of BRK (Q13882 whole entry): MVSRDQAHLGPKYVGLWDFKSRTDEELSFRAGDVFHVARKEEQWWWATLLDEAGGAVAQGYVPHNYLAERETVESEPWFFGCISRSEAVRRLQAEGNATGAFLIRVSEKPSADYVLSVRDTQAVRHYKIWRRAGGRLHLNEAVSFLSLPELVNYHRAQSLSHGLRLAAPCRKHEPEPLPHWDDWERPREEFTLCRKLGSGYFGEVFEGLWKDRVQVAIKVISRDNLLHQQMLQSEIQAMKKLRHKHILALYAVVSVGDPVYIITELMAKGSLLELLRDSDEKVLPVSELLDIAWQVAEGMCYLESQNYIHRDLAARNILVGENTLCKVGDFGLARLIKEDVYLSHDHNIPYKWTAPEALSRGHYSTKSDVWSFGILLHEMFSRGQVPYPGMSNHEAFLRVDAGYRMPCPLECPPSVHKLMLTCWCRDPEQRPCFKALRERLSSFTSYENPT

Oc1cccc(Nc2ccnc3[nH]c4ccccc4c23)c1 [Compound 4f, tilfrinib]
Cellular assay MDA.MB.231 % Inhibition 10 μM (MDA.MB.231 cell line; MTT, 10 μM, 72h treatment): 31.40%
cytotoxicity in viability studies (MDA.MB.231 cell line; viability studies, in words): minimal cytotoxicity
colony formation (MDA.MB.231 cells): reduce the colony formation
AKT phosphorylation [1]: increase in AKT phosphorylation
Biochemical assay % Inhibition 0.2 μM (BRK; 0.2 μM, ADP-Glo (Table 3)): 86%
Biochemical assay % Inhibition 2 μM (BRK; 2 μM, ADP-Glo (Table 3)): 100%
IC50 (BRK; read-out: BRK IC50, enzymatic inhibition): 25 nM
IC50 (BRK; read-out: Biochemical assay IC50, ADP-Glo (Table 3)): 25.7 ± 5.05 nM
% BRK Inhibition (BRK; single point, 2 μM, ADP-Glo, pyrimido-indole derivatives (Table 1)): 100.0 ± 7.8%
colony formation (HCC1806 cells): reduce the colony formation
colony formation (BT-20 cells): reduce the colony formation

Oc1cccc(-c2cncc(Cl)n2)c1 [Compound 26, 3-(6-chloropyrazin-2-yl)phenol]
inhibition at 2 µM (BRK): 29.6 ± 22.9%

Oc1cccc(-c2cnc3ccccc3n2)c1 [Compound 32, 3-(quinoxalin-2-yl)phenol]
inhibition at 2 µM (BRK): 48.9 ± 8.9%

Oc1cccc(Nc2ncnc3cc(Br)ccc23)c1 [Compound 35, 3-((7-bromoquinazolin-4-yl)amino)phenol]
inhibition at 2 µM (BRK): 76.1 ± 7.3%

— article PMC12574688 (European journal of medicinal chemistry, 2025)
